Reference: ChEMBL document CHEMBL1212777, “Novel VIM metallo-beta-lactamase variant from clinical isolates of Enterobacteriaceae from Algeria” (2010)

Key:
[1] = test system: Escherichia coli BL21(DE3); test: Hydrolytic activity of Escherichia coli BL21 DE3 beta-lactamase VIM-19 by microacidimetric method
Summary of the method: (§1)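 Enzyme overexpressed from modified pET9a in E. coli BL21(DE3), released by sonication, and purified on Q Sepharose (20 mM Tris-HCl pH 7.4, 0–500 mM NaCl gradient) then Superose 12. Protein measured by Bio-Rad assay against a BSA standard.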

[2] = test system: Escherichia coli BL21(DE3); test: Ratio of Kcat to Km for Escherichia coli BL21 DE3 beta-lactamase VIM-19 by microacidimetric method; summary of the method: as §1
[3] = test system: CC(=O)OCC1=C(C(=O)O)N2C(=O)[C@@H](NC(=O)Cc3cccs3)[C@H]2SC1; test: (§2) Hydrolytic activity of Escherichia coli DH10B beta-lactamase VIM-2 by microacidimetric method; conditions: Escherichia coli str. K-12 substr. DH10B
[4] = test system: CC(C)(O/N=C(\C(=O)N[C@@H]1C(=O)N2C(C(=O)[O-])=C(C[n+]3ccccc3)CS[C@H]12)c1csc(N)n1)C(=O)O; test: as §2; conditions: Escherichia coli str. K-12 substr. DH10B
[5] = test system: CC1(C)S[C@@H]2[C@H](NC(=O)Cc3ccccc3)C(=O)N2[C@H]1C(=O)O; test: as §2; conditions: Escherichia coli str. K-12 substr. DH10B
[6] = test system: CC1(C)S[C@@H]2[C@H](NC(=O)[C@H](C(=O)O)c3ccsc3)C(=O)N2[C@H]1C(=O)O; test: as §2; conditions: Escherichia coli str. K-12 substr. DH10B
[7] = test system: CC1(C)S[C@@H]2[C@H](NC(=O)[C@H](N)c3ccc(O)cc3)C(=O)N2[C@H]1C(=O)O; test: as §2; conditions: Escherichia coli str. K-12 substr. DH10B
[8] = test system: CCN1CCN(C(=O)N[C@@H](C(=O)N[C@@H]2C(=O)N3[C@@H]2SC(C)(C)[C@@H]3C(=O)O)c2ccccc2)C(=O)C1=O; test: as §2; conditions: Escherichia coli str. K-12 substr. DH10B
[9] = test system: CO/N=C(\C(=O)N[C@@H]1C(=O)N2C(C(=O)O)=C(COC(C)=O)CS[C@H]12)c1csc(N)n1; test: as §2; conditions: Escherichia coli str. K-12 substr. DH10B
[10] = test system: CO/N=C(\C(=O)N[C@@H]1C(=O)N2C(C(=O)O)=C(COC(N)=O)CS[C@H]12)c1ccco1; test: as §2; conditions: Escherichia coli str. K-12 substr. DH10B
[11] = test system: CO/N=C(\C(=O)N[C@@H]1C(=O)N2C(C(=O)[O-])=C(C[N+]3(C)CCCC3)CS[C@H]12)c1csc(N)n1; test: as §2; conditions: Escherichia coli str. K-12 substr. DH10B
[12] = test system: CO[C@@]1(NC(=O)Cc2cccs2)C(=O)N2C(C(=O)O)=C(COC(N)=O)CS[C@@H]21; test: as §2; conditions: Escherichia coli str. K-12 substr. DH10B
[13] = test system: C[C@@H](O)[C@H]1C(=O)N2C(C(=O)O)=C(SCCNC=N)C[C@H]12; test: as §2; conditions: Escherichia coli str. K-12 substr. DH10B
[14] = test system: C[C@@H](O)[C@H]1C(=O)N2C(C(=O)O)=C(S[C@@H]3CN[C@H](C(=O)N(C)C)C3)[C@H](C)[C@H]12; test: as §2; conditions: Escherichia coli str. K-12 substr. DH10B
[15] = test system: C[C@@H](O)[C@H]1C(=O)N2C(C(=O)O)=C(S[C@@H]3CN[C@H](C(=O)Nc4cccc(C(=O)O)c4)C3)[C@H](C)[C@H]12; test: as §2; conditions: Escherichia coli str. K-12 substr. DH10B
[16] = test system: C[C@H]1[C@H](NC(=O)/C(=N\OC(C)(C)C(=O)O)c2csc(N)n2)C(=O)N1S(=O)(=O)O; test: as §2; conditions: Escherichia coli str. K-12 substr. DH10B
[17] = test system: CC(=O)OCC1=C(C(=O)O)N2C(=O)[C@@H](NC(=O)Cc3cccs3)[C@H]2SC1; test: (§3) Ratio of Kcat to Km for Escherichia coli DH10B beta-lactamase VIM-2 by microacidimetric method; conditions: Escherichia coli str. K-12 substr. DH10B
[18] = test system: CC(C)(O/N=C(\C(=O)N[C@@H]1C(=O)N2C(C(=O)[O-])=C(C[n+]3ccccc3)CS[C@H]12)c1csc(N)n1)C(=O)O; test: as §3; conditions: Escherichia coli str. K-12 substr. DH10B
[19] = test system: CC1(C)S[C@@H]2[C@H](NC(=O)Cc3ccccc3)C(=O)N2[C@H]1C(=O)O; test: as §3; conditions: Escherichia coli str. K-12 substr. DH10B
[20] = test system: CC1(C)S[C@@H]2[C@H](NC(=O)[C@H](C(=O)O)c3ccsc3)C(=O)N2[C@H]1C(=O)O; test: as §3; conditions: Escherichia coli str. K-12 substr. DH10B
[21] = test system: CC1(C)S[C@@H]2[C@H](NC(=O)[C@H](N)c3ccc(O)cc3)C(=O)N2[C@H]1C(=O)O; test: as §3; conditions: Escherichia coli str. K-12 substr. DH10B
[22] = test system: CCN1CCN(C(=O)N[C@@H](C(=O)N[C@@H]2C(=O)N3[C@@H]2SC(C)(C)[C@@H]3C(=O)O)c2ccccc2)C(=O)C1=O; test: as §3; conditions: Escherichia coli str. K-12 substr. DH10B
[23] = test system: CO/N=C(\C(=O)N[C@@H]1C(=O)N2C(C(=O)O)=C(COC(C)=O)CS[C@H]12)c1csc(N)n1; test: as §3; conditions: Escherichia coli str. K-12 substr. DH10B
[24] = test system: CO/N=C(\C(=O)N[C@@H]1C(=O)N2C(C(=O)O)=C(COC(N)=O)CS[C@H]12)c1ccco1; test: as §3; conditions: Escherichia coli str. K-12 substr. DH10B
[25] = test system: CO/N=C(\C(=O)N[C@@H]1C(=O)N2C(C(=O)[O-])=C(C[N+]3(C)CCCC3)CS[C@H]12)c1csc(N)n1; test: as §3; conditions: Escherichia coli str. K-12 substr. DH10B
[26] = test system: CO[C@@]1(NC(=O)Cc2cccs2)C(=O)N2C(C(=O)O)=C(COC(N)=O)CS[C@@H]21; test: as §3; conditions: Escherichia coli str. K-12 substr. DH10B
[27] = test system: C[C@@H](O)[C@H]1C(=O)N2C(C(=O)O)=C(SCCNC=N)C[C@H]12; test: as §3; conditions: Escherichia coli str. K-12 substr. DH10B
[28] = test system: C[C@@H](O)[C@H]1C(=O)N2C(C(=O)O)=C(S[C@@H]3CN[C@H](C(=O)N(C)C)C3)[C@H](C)[C@H]12; test: as §3; conditions: Escherichia coli str. K-12 substr. DH10B
[29] = test system: C[C@@H](O)[C@H]1C(=O)N2C(C(=O)O)=C(S[C@@H]3CN[C@H](C(=O)Nc4cccc(C(=O)O)c4)C3)[C@H](C)[C@H]12; test: as §3; conditions: Escherichia coli str. K-12 substr. DH10B
[30] = test system: CC(=O)OCC1=C(C(=O)O)N2C(=O)[C@@H](NC(=O)Cc3cccs3)[C@H]2SC1; test: (§4) Hydrolytic activity of beta-lactamase VIM-1 in Escherichia coli DH5alpha expressing pBCLL/39H by microacidimetric method
[31] = test system: CC1(C)S[C@@H]2[C@H](NC(=O)Cc3ccccc3)C(=O)N2[C@H]1C(=O)O; test: as §4
[32] = test system: CCN1CCN(C(=O)N[C@@H](C(=O)N[C@@H]2C(=O)N3[C@@H]2SC(C)(C)[C@@H]3C(=O)O)c2ccccc2)C(=O)C1=O; test: as §4
[33] = test system: CO/N=C(\C(=O)N[C@@H]1C(=O)N2C(C(=O)O)=C(COC(C)=O)CS[C@H]12)c1csc(N)n1; test: as §4
[34] = test system: CO/N=C(\C(=O)N[C@@H]1C(=O)N2C(C(=O)O)=C(COC(N)=O)CS[C@H]12)c1ccco1; test: as §4
[35] = test system: CO[C@@]1(NC(=O)Cc2cccs2)C(=O)N2C(C(=O)O)=C(COC(N)=O)CS[C@@H]21; test: as §4
[36] = test system: CC(=O)OCC1=C(C(=O)O)N2C(=O)[C@@H](NC(=O)Cc3cccs3)[C@H]2SC1; test: (§5) Ratio of Kcat to Km for beta-lactamase VIM-1 in Escherichia coli DH5alpha expressing pBCLL/39H by microacidimetric method
[37] = test system: CC(C)(O/N=C(\C(=O)N[C@@H]1C(=O)N2C(C(=O)[O-])=C(C[n+]3ccccc3)CS[C@H]12)c1csc(N)n1)C(=O)O; test: as §5
[38] = test system: CC1(C)S[C@@H]2[C@H](NC(=O)Cc3ccccc3)C(=O)N2[C@H]1C(=O)O; test: as §5
[39] = test system: CCN1CCN(C(=O)N[C@@H](C(=O)N[C@@H]2C(=O)N3[C@@H]2SC(C)(C)[C@@H]3C(=O)O)c2ccccc2)C(=O)C1=O; test: as §5
[40] = test system: CO/N=C(\C(=O)N[C@@H]1C(=O)N2C(C(=O)O)=C(COC(C)=O)CS[C@H]12)c1csc(N)n1; test: as §5
[41] = test system: CO/N=C(\C(=O)N[C@@H]1C(=O)N2C(C(=O)O)=C(COC(N)=O)CS[C@H]12)c1ccco1; test: as §5
[42] = test system: CO[C@@]1(NC(=O)Cc2cccs2)C(=O)N2C(C(=O)O)=C(COC(N)=O)CS[C@@H]21; test: as §5
[43] = test system: C[C@@H](O)[C@H]1C(=O)N2C(C(=O)O)=C(S[C@@H]3CN[C@H](C(=O)N(C)C)C3)[C@H](C)[C@H]12; test: as §5

CC1(C)S[C@@H]2[C@H](NC(=O)[C@H](C(=O)O)c3ccsc3)C(=O)N2[C@H]1C(=O)O
kcat [1]: 45.8 s⁻¹
kcat/Km [2]: 700000 M⁻¹ s⁻¹

CO/N=C(\C(=O)N[C@@H]1C(=O)N2C(C(=O)[O-])=C(C[N+]3(C)CCCC3)CS[C@H]12)c1csc(N)n1
kcat [1]: 12.5 s⁻¹
kcat/Km [2]: 230000 M⁻¹ s⁻¹

CO/N=C(\C(=O)N[C@@H]1C(=O)N2C(C(=O)O)=C(COC(N)=O)CS[C@H]12)c1ccco1
kcat [1]: 5.3 s⁻¹
kcat/Km [2]: 400000 M⁻¹ s⁻¹

C[C@@H](O)[C@H]1C(=O)N2C(C(=O)O)=C(S[C@@H]3CN[C@H](C(=O)Nc4cccc(C(=O)O)c4)C3)[C@H](C)[C@H]12
kcat [1]: 0.6 s⁻¹
kcat/Km [2]: 30000 M⁻¹ s⁻¹

C[C@@H](O)[C@H]1C(=O)N2C(C(=O)O)=C(SCCNC=N)C[C@H]12
kcat [1]: 8.2 s⁻¹
kcat/Km [2]: 370000 M⁻¹ s⁻¹

CCN1CCN(C(=O)N[C@@H](C(=O)N[C@@H]2C(=O)N3[C@@H]2SC(C)(C)[C@@H]3C(=O)O)c2ccccc2)C(=O)C1=O
kcat [1]: 160 s⁻¹
kcat/Km [2]: 4.3e+06 M⁻¹ s⁻¹

CC1(C)S[C@@H]2[C@H](NC(=O)[C@H](N)c3ccc(O)cc3)C(=O)N2[C@H]1C(=O)O
kcat [1]: 112 s⁻¹
kcat/Km [2]: 3.3e+06 M⁻¹ s⁻¹

CO/N=C(\C(=O)N[C@@H]1C(=O)N2C(C(=O)O)=C(COC(C)=O)CS[C@H]12)c1csc(N)n1
kcat [1]: 34.3 s⁻¹
kcat/Km [2]: 950000 M⁻¹ s⁻¹

CO[C@@]1(NC(=O)Cc2cccs2)C(=O)N2C(C(=O)O)=C(COC(N)=O)CS[C@@H]21
kcat [1]: 4 s⁻¹
kcat/Km [2]: 80000 M⁻¹ s⁻¹

C[C@@H](O)[C@H]1C(=O)N2C(C(=O)O)=C(S[C@@H]3CN[C@H](C(=O)N(C)C)C3)[C@H](C)[C@H]12
kcat [1]: 1.3 s⁻¹
kcat/Km [2]: 140000 M⁻¹ s⁻¹

CC(C)(O/N=C(\C(=O)N[C@@H]1C(=O)N2C(C(=O)[O-])=C(C[n+]3ccccc3)CS[C@H]12)c1csc(N)n1)C(=O)O
kcat [1]: 6.3 s⁻¹
kcat/Km [2]: 70000 M⁻¹ s⁻¹

Metallo-beta-lactamase (Escherichia coli) (from UniProt Q5U7L7)
kcat [3]: 56.2 s⁻¹
kcat [4]: 88.7 s⁻¹
kcat [5]: 55.8 s⁻¹
kcat [6]: 31.7 s⁻¹
kcat [7]: 29.7 s⁻¹
kcat [8]: 32.7 s⁻¹
kcat [9]: 27.5 s⁻¹
kcat [10]: 12.1 s⁻¹
kcat [11]: 4.7 s⁻¹
kcat [12]: 2.8 s⁻¹
kcat [13]: 9.9 s⁻¹
kcat [14]: 1.4 s⁻¹
kcat [15]: 0.2 s⁻¹
kcat [16]: < 0.5 s⁻¹
kcat/Km [17]: 1.28e+06 M⁻¹ s⁻¹
kcat/Km [18]: 900000 M⁻¹ s⁻¹
kcat/Km [19]: 1.14e+06 M⁻¹ s⁻¹
kcat/Km [20]: 690000 M⁻¹ s⁻¹
kcat/Km [21]: 550000 M⁻¹ s⁻¹
kcat/Km [22]: 450000 M⁻¹ s⁻¹
kcat/Km [23]: 860000 M⁻¹ s⁻¹
kcat/Km [24]: 550000 M⁻¹ s⁻¹
kcat/Km [25]: 30000 M⁻¹ s⁻¹
kcat/Km [26]: 120000 M⁻¹ s⁻¹
kcat/Km [27]: 990000 M⁻¹ s⁻¹
kcat/Km [28]: 280000 M⁻¹ s⁻¹
kcat/Km [29]: 22000 M⁻¹ s⁻¹

BlaVIM-1 (Escherichia coli) (from UniProt Q8GDC1)
kcat [30]: 281 s⁻¹
kcat [31]: 29 s⁻¹
kcat [32]: 1860 s⁻¹
kcat [33]: 169 s⁻¹
kcat [34]: 324 s⁻¹
kcat [35]: 26 s⁻¹
kcat/Km [36]: 5.3e+06 M⁻¹ s⁻¹
kcat/Km [37]: 76000 M⁻¹ s⁻¹
kcat/Km [38]: 34000 M⁻¹ s⁻¹
kcat/Km [39]: 530000 M⁻¹ s⁻¹
kcat/Km [40]: 680000 M⁻¹ s⁻¹
kcat/Km [41]: 7.7e+06 M⁻¹ s⁻¹
kcat/Km [42]: 200000 M⁻¹ s⁻¹
kcat/Km [43]: 270000 M⁻¹ s⁻¹

C[C@H]1[C@H](NC(=O)/C(=N\OC(C)(C)C(=O)O)c2csc(N)n2)C(=O)N1S(=O)(=O)O
kcat [1]: < 0.1 s⁻¹

CC(=O)OCC1=C(C(=O)O)N2C(=O)[C@@H](NC(=O)Cc3cccs3)[C@H]2SC1
kcat [1]: 21.2 s⁻¹
kcat/Km [2]: 1.4e+06 M⁻¹ s⁻¹

CC1(C)S[C@@H]2[C@H](NC(=O)Cc3ccccc3)C(=O)N2[C@H]1C(=O)O
kcat [1]: 206 s⁻¹
kcat/Km [2]: 3.6e+06 M⁻¹ s⁻¹
